Test results: ChEMBL document CHEMBL1157478, “Pyrrolo[2,1-c][1,4]benzodiazepine-beta-glucuronide prodrugs with a potential for selective therapy of solid tumors by PMT and ADEPT strategies” (Bioorg Med Chem Lett, 2008)
Calls of active or inactive are those of the source. The rule behind the calls is not given here.

Key:
HT-29 [1] = assay: Cytotoxicity against human HT29 cells by MTT assay; format: functional, cell-based
HT-29 [2] = assay: Induction of cell shrinkage in human HT29 cells after 2 hrs; format: functional, cell-based
Summary of the method: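 HT-29 adenocarcinoma cells were incubated 2 h with compound alone. Morphology (shrinkage) was examined under the microscope against untreated control cells.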

HT-29 [3] = assay: Induction of cell shrinkage in human HT29 cells after 2 hrs in presence of beta-glucuronidase; format: functional, cell-based
Summary of the method: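 HT-29 adenocarcinoma cells were incubated 2 h with compound plus the enzyme beta-glucuronidase. Shrinkage was scored by microscopic examination of cell morphology against untreated control cells.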

HT-29 [4] = assay: Cytotoxicity against human HT29 cells in presence of beta-glucuronidase by MTT assay; format: functional, cell-based
HT-29 [5] = assay: Activation factor, ratio of IC50 for human HT29 cells to IC50 for human HT29 cells in presence of beta-glucuronidase; format: functional

Row | Structure (SMILES) | IC50 (HT-29 [1]) [µmol] | Activity (HT-29 [2]) | Activity (HT-29 [3]) | IC50 (HT-29 [4]) [µmol] | Ratio IC50 (HT-29 [5])
1 | COc1cc2c(cc1O)N=C[C@@H]1CCCN1C2=O | 30.19 | Active |  |  | 
2 | COc1cc2c(cc1OCCCCCOc1cc3c(cc1OC)C(=O)N1CCC[C@H]1C(=O)N3)N=C[C@@H]1CCCN1C2=O | 8.12 |  |  |  | 
3 | COc1cc2c(cc1OCc1ccccc1)N(C(=O)OCc1ccc(O[C@@H]3O[C@H](C(=O)O)[C@@H](O)[C@H](O)[C@H]3O)c([N+](=O)[O-])c1)C(O)[C@@H]1CCCN1C2=O (stereo partly specified) | 5280 | inactive | Active | 41.68 | 126.67
4 | COc1cc2c(cc1OCCCCCOc1cc3c(cc1OC)C(=O)N1CCC[C@H]1C(O)N3C(=O)OCc1ccc(O[C@@H]3O[C@H](C(=O)O)[C@@H](O)[C@H](O)[C@H]3O)c([N+](=O)[O-])c1)NC(=O)[C@@H]1CCCN1C2=O (stereo partly specified) | 2690 |  |  | 12.88 | 208.85
